In ChEMBL document CHEMBL1125809, “Preparation and anticonvulsant activity of a series of functionalized alpha-heteroatom-substituted amino acids” (J Med Chem, 1991):
Values joined by “and” are separate entries in the source; they are usually repeats but may differ in a detail not shown here. Equal entries are not always repeated.

Assays:
[1] = system: Mus musculus; test: Concentration required to prevent seizures upon intraperitoneal administration in mice in MES (maximal electroshock seizure) test.; assay type: functional
How it was run: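 Male CF-1 mice dosed ip with compound in 30% PEG 400 (one compound in acacia). Pilot groups of 4 mice per dose tested at 0.5, 1 and 4 h for protection against maximal electroshock seizures.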

[2] = (§1) Neurotoxic dose (TD50) from horizontal screen in mice; assay type: toxicity, organism-based; conditions: mouse, in vivo
How it was run: (§2)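 Male CF-1 mice, ip dosing in 30% PEG 400 unless otherwise noted. Trained mice are placed on a 13 × 13 cm no. 4 mesh wire screen on a vertical rod, which is rotated 180°. Impairment is scored as failure to climb to the top within 1 min. TD50 comes from a dose-response at the time of peak anticonvulsant activity, with 3–4 doses and 12 mice/dose. Some entries used the rotorod instead.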

[3] = species on record: Mus musculus; test: as §1; assay type: toxicity, organism-based; conditions: in vivo; how it was run: as §2
[4] = Mus musculus, ip, read-out: ED50

Structure (SMILES)	ED50 [1, 4] [mg/kg]	also measured
CSC(NC(C)=O)C(=O)NCc1ccccc1 (stereo unspecified)	> 100	–
CC(=O)NC(C(=O)NCc1ccccc1)c1ccco1 (stereo unspecified)	–	TD50 [2]: 40 mg/kg
CC(=O)NC(NO)C(=O)NCc1ccccc1 (stereo unspecified)	100	–
CCOC(NC(C)=O)C(=O)NCc1ccccc1 (stereo unspecified)	62	TD50 [2]: > 112 mg/kg
CC(=O)NC(C(=O)NCc1ccccc1)N(C)O (stereo unspecified)	30	–
CC(=O)NC(C(=O)NCc1ccccc1)N(C)C (stereo unspecified)	45.3	–
CC(=O)NC(NC(C)=O)C(=O)NCc1ccccc1	–	ED50 [1]: <300 mg/kg and >100 mg/kg
CC[S+]([O-])C(NC(C)=O)C(=O)NCc1ccccc1 (stereo unspecified)	> 100	–
CON(C)C(NC(C)=O)C(=O)NCc1ccccc1 (stereo unspecified)	6.7	TD50 [2]: 50.5 mg/kg
CC(=O)NC(N)C(=O)NCc1ccccc1 (stereo unspecified)	65.1	–
CC(=O)NC(Nc1cc[nH]n1)C(=O)NCc1ccccc1 (stereo unspecified)	100	–
CONC(NC(C)=O)C(=O)NCc1ccccc1 (stereo unspecified)	6.2	TD50 [2]: 46 mg/kg
CC(=O)NC(Sc1ccccc1)C(=O)NCc1ccccc1 (stereo unspecified)	> 300	–
CC(=O)NC(Oc1ccccc1)C(=O)NCc1ccccc1 (stereo unspecified)	> 100	–
CC(=O)NC(O)C(=O)NCc1ccccc1 (stereo unspecified)	80.1	–
CC(=O)NC(NNC(=O)OCc1ccccc1)C(=O)NCc1ccccc1 (stereo unspecified)	55.6	–
CC(=O)NC(Nc1ccccc1)C(=O)NCc1ccccc1 (stereo unspecified)	> 300	–
CC(=O)NC(NC(=O)C(F)(F)F)C(=O)NCc1ccccc1 (stereo unspecified)	> 300	–
COC(NC(C)=O)C(=O)NCc1ccccc1 (stereo unspecified)	–	TD50 [3]: > 100 mg/kg and < 300 mg/kg
CCS(=O)(=O)C(NC(C)=O)C(=O)NCc1ccccc1 (stereo unspecified)	> 100	–
CC(=O)NC(NNc1ccccc1)C(=O)NCc1ccccc1 (stereo unspecified)	100	–
CC(=O)NC(C(=O)NCc1ccccc1)N1CCCO1 (stereo unspecified)	31.4	–
CC(=O)NC(C(=O)NCc1ccccc1)[N+](C)(C)C.F[B-](F)(F)F (stereo unspecified)	> 100	–
